NOD2-RIPK2 inh = blocks binding of human NOD2 to RIPK2 | 360,000 tested, 0.38% active | inhibition, % at 4.98 µM | CHO BLA complementation NOD2-RIPK2, CCF4 ratio | O43353; in the data active = inhibition above about 21%;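 also: 0% = vehicle only and 100% = reference blocker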
Target sequence (O43353 whole entry, looked up): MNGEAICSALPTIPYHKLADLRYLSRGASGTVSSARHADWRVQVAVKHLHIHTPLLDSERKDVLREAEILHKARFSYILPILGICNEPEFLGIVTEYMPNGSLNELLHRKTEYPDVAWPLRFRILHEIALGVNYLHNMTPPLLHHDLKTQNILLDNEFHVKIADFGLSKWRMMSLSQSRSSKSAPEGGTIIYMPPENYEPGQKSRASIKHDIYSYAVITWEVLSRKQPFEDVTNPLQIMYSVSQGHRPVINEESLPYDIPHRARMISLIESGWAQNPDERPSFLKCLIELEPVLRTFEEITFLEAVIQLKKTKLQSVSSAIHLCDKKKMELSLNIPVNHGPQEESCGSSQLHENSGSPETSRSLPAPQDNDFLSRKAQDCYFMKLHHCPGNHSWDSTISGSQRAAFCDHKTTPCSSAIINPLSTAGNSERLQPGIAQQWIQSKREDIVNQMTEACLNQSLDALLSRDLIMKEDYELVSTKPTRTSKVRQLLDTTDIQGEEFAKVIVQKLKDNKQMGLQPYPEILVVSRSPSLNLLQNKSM
TLR9-MyD88 block = blocks human TLR9 binding to MyD88; 340,000 tested, 0.21% active; CHO BLA complementation TLR9-MyD88, CCF4 FRET ratio; AID 504734; Q9NR96+Q99836; inhibition, % at 4.98 µM;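 active = inhibition above the mean over all tested compounds plus 3 SD, cut at about 21% in these data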;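 also: 0% = DMSO only wells and 100% = clavulanate BLA inhibitor control wells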
MC4R barr agon = activates human MC4R beta-arrestin recruitment. activation, % at 8.9 µM. P32245. AID 540308. 360,000 tested, 0.98% active. U2OS MC4R beta-arrestin complementation, luminescence; percent of melanotan II response, DMSO zero;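 active = activation above a per-plate cutoff, the mean activation of sample wells on that plate plus 3 SD, cut at about 8% in these data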
MIN6 prolif-1 = inducers of beta-cell replication in MIN6 cells; proliferation, % at 10 µM; AID 2380; MIN6 cells proliferation, ATPlite luminescence, 48 h; cells starved in 0.2% serum; 100% = growth in 10% serum; 330,000 tested, 0.29% active;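 active = compounds whose signal lies at least 3.5 SD above the mean of all wells on their plate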;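 also: 0% = DMSO-treated cells in low-serum medium and 100% = 10% serum control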
TLR4 MyD88 comp = TLR4-MyD88 interaction inhibition in cells. 200,000 tested, 0.18% active. O00206+Q99836. inhibition, % at 8.4 µM. HeLa CL3-4 TLR4/MyD88 BLA complementation, FRET ratio. AID 861; in the data active = inhibition above about 25%;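 also: 0% = vehicle and 100% = reference inhibitor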
MC4R antagonist = human MC4R antagonism in cAMP assay. P32245. MC4R-expressing cells, MTII-stimulated cAMP, LANCE TR-FRET. inhibition, % at 6.5 µM. 360,000 tested, 0.48% active. AID 540295;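 active = inhibition above its plate's cutoff, the mean of tested wells on that plate plus 3 SD, cut at about 29% in these data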;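 also: 0% = Melanotan II alone and 100% = Melanotan II plus saturating MCL0020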
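Material – human MC4R-expressing U2OS cells · Repeats – no replicates · Detection – TR-FRET with Eu-cAMP and labeled anti-cAMP, 671 nm · Times – compound 30 min, challenge 1 h, detection 1 h · Compound – single nominal compound dose of 6.5 µM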
MIN6 prolif-2 = confirmation of inducers of beta-cell replication in MIN6 cells; shares compounds with MIN6 prolif-1; MIN6 beta-cell proliferation, ATPlite luminescence, 48 h; cells kept in 0.2% serum; scaled between 0.2% and 10% serum; proliferation increase, % at 50 µM; 920 tested, under 10 active;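 active = proliferation increase above 40% at any of the four tested concentrations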
The depositor's hits bear a star; · = no result shown. Compounds with a hit are over-represented: about 2.1% of the library has one in this group of screens.

SMILES	NOD2-RIPK2 inh	TLR9-MyD88 block	MC4R barr agon	MIN6 prolif-1	TLR4 MyD88 comp	MC4R antagonist	MIN6 prolif-2
CS(=O)(=O)N1CCCC(C(=O)NCCN2CCC(Cc3ccccc3)CC2)C1 (centres undefined)	-7.5	1.6	-2.6	5.4*	10.8	10.6	-4.8
CC(C)n1c(SCc2ccc(Cl)cc2)nc2c1c(=O)[nH]c(=O)n2C	-7.5	-4.1	3.0	5.6*	0.5	0.7	-5.8
CC1CCN(C(c2cc3cc4c(cc3[nH]c2=O)OCO4)c2nnnn2CC2CCCO2)CC1 (centres undefined)	-2.2	6.9	-1.8	0.3	1.3	-1.7	·
CCCN1Cc2cccc(C(=O)NCCc3ccccc3)c2C1=O	-6.7	-4.1	-2.1	11.2*	·	19.8	-1.7
Cc1ccc(NC(=O)CN(c2ccccc2F)S(C)(=O)=O)cc1	1.5	0.0	-1.1	5.1*	10.8	0.8	0.5
COc1ccc(CCNC(=O)CSc2nc3c(sc(=S)n3-c3ccccc3)c(=O)[nH]2)cc1OC	5.4	-0.8	-0.5	·	·	-1.5	·
O=C(NNC(=O)C1CC(c2cccnc2)=NO1)Nc1cccc(F)c1 (centres undefined)	7.2	0.2	-2.1	5.6*	17.3	6.8	1.4
COc1cc(CNC(=O)c2ccc3c(c2)S(=O)(=O)c2ccccc2C3=O)cc(OC)c1	-2.9	1.5	-1.8	14.6*	·	-2.5	3.2
Cc1ccc(C2C(C#N)=C(N)Oc3cc(N)ccc32)cc1 (centres undefined)	-0.6	2.3	-1.3	-1.6	·	1.1	·
O=S(=O)(Nc1cc(S(=O)(=O)N2CCOCC2)ccc1NCC1CCCO1)c1ccccc1F (centres undefined)	13.3	-10.3	-0.5	1.7	·	-2.2	·
O=C(Nc1ccc(S(=O)(=O)O)cc1)c1ccc2c(c1)S(=O)(=O)c1ccccc1C2=O	-0.7	-2.1	-2.3	13.6*	·	-5.9	-1.1
Cc1ccc(SCCC(=O)N2CCOCC2)cc1	7.3	3.3	0.4	5.1*	8.4	10.2	1.6
COc1ccc(-n2c(=S)[nH]c3cc(C(=O)NCc4cccnc4)ccc3c2=O)cc1	-13.6	-9.3	-2.1	-2.2	·	4.4	·
O=C(Cc1ccc(Cl)cc1)c1c[nH]c(C(=O)NCCCn2ccnc2)c1	-6.0	-12.9	-4.3	-1.6	-5.2	4.8	·
Cc1[nH]c2ccc(C(=O)OC(C)C(=O)NC3CCCCC3C)cc2c1C (centres undefined)	0.3	-3.6	2.5	13.2*	·	11.4	-6.5
S=c1[nH]nc(CN2CCCCC2)n1Cc1ccccc1	-7.3	-2.2	-1.4	8.0*	-7.6	4.2	2.1
O=C(CN1C(=O)S/C(=C/c2cccs2)C1=O)N1CCCC1	-12.0	8.8	-0.3	10.0*	·	-9.8	3.3
CCOc1ccccc1/C=C/c1onc(C)c1S(=O)(=O)N1CCC(C(=O)N(CC)CC)CC1	-0.5	2.9	-1.9	4.8*	·	1.5	-5.8
CCOC(=O)c1c(N)sc2c1CCN(CCc1ccccc1)C2	-0.6	-12.0	-0.7	7.5*	·	4.1	-6.4
O=C(NCc1cccs1)c1cccnc1Cl	-1.7	0.0	1.8	0.0*	-13.5	7.6	1.3
CCOc1ccc(S(=O)(=O)NCCC(=O)OCC(=O)Nc2cc(C)on2)cc1	10.7	3.4	-1.1	0.8	·	-4.4	·
Cn1nc(C(=O)Nc2ccc(Cl)cc2)cc1C(=O)Nc1ccc(Cl)cc1	-15.7	6.5	-1.1	3.1	·	-2.5	·
O=C(COc1ccccc1)N/N=C/c1ccc([N+](=O)[O-])o1	9.9	3.8	0.4	-5.8	-3.9	0.0	·
CC(C)c1nnc(NC(=O)c2nc(S(=O)(=O)Cc3ccccc3F)ncc2Cl)s1	·	·	·	-4.6	·	·	·
Cc1ccc(S(=O)(=O)Nc2cc(S(=O)(=O)N3CCOCC3)ccc2NCC2CCCO2)cc1 (centres undefined)	-8.7	0.7	-1.0	14.9*	·	3.8	3.8
SMILES	NOD2-RIPK2 inh	TLR9-MyD88 block	MC4R barr agon	MIN6 prolif-1	TLR4 MyD88 comp	MC4R antagonist	MIN6 prolif-2
O=C(NCc1ccccn1)C1CCCN(S(=O)(=O)c2ccc(Br)cc2)C1 (centres undefined)	-2.8	-2.1	-1.1	5.8*	-6.6	1.4	-0.4
COc1ccc(-c2csc3nc(-c4cccnc4)nc(N4CCC(C(N)=O)CC4)c23)cc1OC	-7.6	-3.9	-1.8	0.0	10.5	13.3	·
O=C(CN1CCN(c2ccccc2)CC1)Nc1nnc(-c2ccccc2)s1	0.2	0.2	5.1	2.2	-5.2	2.5	·
COc1ccc(N2C(=O)c3ccc(C(=O)OC(C)C)cc3C2=O)cc1	-10.7	6.2	0.6	-1.7	-5.8	3.9	·
Nc1nc(CCl)nc(Nc2ccccc2)n1	-17.4	0.8	-2.8	-2.9	-8.3	3.3	·
COC(=O)c1[nH]c2c(c1C)C(=O)CC(c1cccc(OC)c1)C2 (centres undefined)	14.9	0.2	-1.2	-4.6	·	-8.1	·
O=C(Nc1ccc(N2CCOCC2)c(Cl)c1)c1ccc(Cl)cc1	4.1	7.6	-0.1	2.1	-5.9	7.0	·
CNC(=O)c1sc(N2N=C3/C(=C\c4ccccc4)CCCC3C2c2ccccc2)nc1C (centres undefined)	-0.7	-8.1	-3.1	·	·	14.9	·
CN1C/C(=C\c2ccc(N3CCOCC3)cc2)C(=O)/C(=C/c2ccc(N3CCOCC3)cc2)C1	5.3	5.5	-2.8	-1.1	1.7	-7.3	·
CN(C)/C(=N\S(=O)(=O)c1ccc(Cl)cc1)c1ccc(F)cc1	-2.9	8.7	1.3	-1.6	·	-4.0	·
COc1ccc(NS(=O)(=O)c2cccc(C(=O)NNC(=O)CNC(=O)c3ccccc3)c2)cc1	8.8	3.9	-0.8	-2.8	·	10.2	·
O=C(NCc1ccccc1)c1cnc(Cc2c[nH]c3ccccc23)c(I)c1	-3.2	·	3.7	·	·	19.3	·
Cn1c(Nc2ccc(Cl)cc2F)nc2cc(-c3ccccc3)sc2c1=O	5.0	·	2.6	·	·	3.3	·
O=C(NCc1ccc2c(c1)OCO2)c1ccc2c(c1)OCO2	-10.6	-17.0	-1.1	-0.4	·	7.4	·
O=C(O)/C(=C\c1ccc(-c2ccccc2[N+](=O)[O-])o1)c1ccccc1	6.8	-2.7	-1.6	-5.0	·	2.9	·
CCCNC(=O)c1n[nH]c(=O)c2ccccc12	-0.4	-6.6	1.8	5.6*	9.9	0.2	2.0
COc1cccc(CN2CCN(Cc3cccn3-c3cccnc3)CC2CCO)c1 (centres undefined)	-5.3	-5.8	1.7	1.1	-4.7	1.1	·
CCOC(=O)c1c(C)[nH]c(C)c1C(=O)COC(=O)c1cccc(S(=O)(=O)NC)c1	-4.3	-0.1	-1.5	11.4*	-4.4	6.8	-0.3
O=C(CN(c1ccccc1)S(=O)(=O)c1ccccc1[N+](=O)[O-])Nc1cccnc1	-4.8	0.3	-0.3	5.5*	·	4.4	-0.3
C/C(=N\Nc1ncc(Br)cn1)c1cccc([N+](=O)[O-])c1	-8.7	3.7	-0.6	-1.1	·	3.0	·
CN1C(=O)/C(=C/c2ccc(OCc3ccccc3F)cc2)N(C)C1=S	-24.6	-5.7	0.1	-4.0	·	-1.1	·

Screening results: PubChem BioAssay, several laboratories
